Test [1] concerns TMD8. The test is described as follows: Induction of apoptosis in human TMD8 cells at 333 nM for 48 hrs by Annexin-V/propidium iodide staining based flow cytometric analysis. The test is classed as functional, cell-based. In short, it runs like this: (§1)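 Cells plated at 2 × 10^6 per well and treated 48 h at 3,000–0.15 nM (3-fold dilutions) or 1% DMSO. Harvested, washed in cold PBS, stained with Annexin V Alexa Fluor 488/propidium iodide, analysed by flow cytometry for % live, apoptotic and necrotic cells. Mean of two independent experiments.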
Background: In flow cytometry, cells or beads pass a laser one at a time.

Test [2] relates to TMD8. The test is described as follows: Cytotoxicity against human TMD8 cells incubated for 48 hrs by celltitre glo 2.0 assay. The test is classed as functional, cell-based. The conditions noted are these: TMD8, 48 h.
The target of test [3] is T1, Protein cereblon/Tyrosine-protein kinase BTK (Homo sapiens, UniProt Q06187+Q96SW2). The test is described as follows: PROTAC activity at BTK/CRBN protein protein interaction in human Ramos cell assessed as Hook effect incubated at >333 nM for 17 hrs measured by Western blot analysis. The test is classed as cell-based. An outline of the steps: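 Ramos or JeKo-1 cells (2 × 10^6 per well) were exposed for 17 h to 3000–0.15 nM PROTAC in 3-fold steps. Cells were lysed and analysed by western blot, with BTK normalised to β-actin. DC50 and Dmax come from the dose-response; DC50 is the mean ± SD of two independent experiments.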
Background: Immunoblotting shows a protein as a band on a membrane.

Test [4] concerns the target T1, Protein cereblon/Tyrosine-protein kinase BTK. As to the kind of experiment: PROTAC activity at BTK/CRBN protein protein interaction in human Ramos cell assessed as degradation of BTK preincubated with proteasome inhibitor bortezomib for 2 hrs followed by compound addition at 111 nM for 4 hrs measured by Western blot analysis. In kind it is cell-based. In short, it runs like this:
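Ramos cells were pre-treated for 2 h with bortezomib (proteasome inhibitor) or MLN-4924 (NEDD8-activating enzyme inhibitor), then given 111 nM degrader for 4 h. BTK level was assessed by western blot.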

Test [5] relates to MINO. As to the kind of experiment: Induction of apoptosis in human MINO cells assessed as decrease in caspase 3 level measured after 48 hrs by Western blot analysis. The conditions noted are these: dose 0.15-3000 nM. In kind it is functional, cell-based. In short, it runs like this:
(§2)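 TMD8 or Mino cells (2 × 10^6 per well) exposed 48 h to 3000–0.15 nM (3-fold dilution) or 1% DMSO. Lysates BCA-normalised, 8–30 μg per lane on 4–20% Tris-glycine gels, transferred to nitrocellulose, probed with antibodies, HRP chemiluminescence detection and densitometry. Representative of two independent experiments.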

Test [6] relates to TMD8. The test is described as follows: Induction of apoptosis in human TMD8 cells assessed as increase in cleaved caspase 3 level measured after 48 hrs by Western blot analysis. In kind it is functional, cell-based. The conditions noted are these: dose 0.15-3000 nM. In short, it runs like this:
as §2

For test [7], the target named is T1, Protein cereblon/Tyrosine-protein kinase BTK. The test is described as follows: PROTAC activity at BTK/CRBN protein protein interaction in human Ramos cell assessed as degradation of BTK incubated at 111 nM for 17 hrs in presence of GDC-0853 at 1 uM measured by Western blot analysis. The test is classed as cell-based.
Test [8] relates to TMD8. The test is described as follows: Induction of apoptosis in human TMD8 cells assessed as downregulation in Mcl-1 level measured at 0.15 to 3000 nM after 48 hrs by Western blot analysis. The test is classed as functional, cell-based. The following applies: dose 0.15-3000 nM. In short, it runs like this: as §2
The nature of test [9]: Cytotoxicity against human MINO cells incubated for 48 hrs by celltitre glo 2.0 assay. The test is classed as functional, cell-based.
For test [10], the system named is TMD8. As to the kind of experiment: Induction of apoptosis in human TMD8 cells assessed as decrease in PARP level measured after 48 hrs by Western blot analysis. The test is classed as functional, cell-based. The following applies: dose 0.15-3000 nM. An outline of the steps:
as §2

For test [11], the target named is Protein cereblon (Homo sapiens, UniProt Q96SW2). The test is described as follows: Inhibition of CRBN in HEK293 cells using NanoGlo substrate incubated for 2 hrs by NanoBRET assay. The test is classed as cell-based. In general terms: BRET reads energy transfer from a luciferase to a nearby fluorophore.
In test [12] the test system is MINO. As to the kind of experiment: Induction of apoptosis in human MINO cells at 333 nM for 48 hrs by Annexin-V/propidium iodide staining based flow cytometric analysis. The test is classed as functional, cell-based. In short, it runs like this:
as §1

Activity and IC50 data for 1 molecule are collected here from ChEMBL document CHEMBL5338787, “Discovery of Novel Bruton's Tyrosine Kinase PROTACs with Enhanced Selectivity and Cellular Efficacy” (J Med Chem, 2023).

In general, IC50 refers to the midpoint of a concentration-inhibition curve. Read a high IC50 as weaker potency in that assay.

Active and inactive are the calls of the source. No cut-off for these calls is given here.

T1 sequence (Q06187 2-659 limits assumed): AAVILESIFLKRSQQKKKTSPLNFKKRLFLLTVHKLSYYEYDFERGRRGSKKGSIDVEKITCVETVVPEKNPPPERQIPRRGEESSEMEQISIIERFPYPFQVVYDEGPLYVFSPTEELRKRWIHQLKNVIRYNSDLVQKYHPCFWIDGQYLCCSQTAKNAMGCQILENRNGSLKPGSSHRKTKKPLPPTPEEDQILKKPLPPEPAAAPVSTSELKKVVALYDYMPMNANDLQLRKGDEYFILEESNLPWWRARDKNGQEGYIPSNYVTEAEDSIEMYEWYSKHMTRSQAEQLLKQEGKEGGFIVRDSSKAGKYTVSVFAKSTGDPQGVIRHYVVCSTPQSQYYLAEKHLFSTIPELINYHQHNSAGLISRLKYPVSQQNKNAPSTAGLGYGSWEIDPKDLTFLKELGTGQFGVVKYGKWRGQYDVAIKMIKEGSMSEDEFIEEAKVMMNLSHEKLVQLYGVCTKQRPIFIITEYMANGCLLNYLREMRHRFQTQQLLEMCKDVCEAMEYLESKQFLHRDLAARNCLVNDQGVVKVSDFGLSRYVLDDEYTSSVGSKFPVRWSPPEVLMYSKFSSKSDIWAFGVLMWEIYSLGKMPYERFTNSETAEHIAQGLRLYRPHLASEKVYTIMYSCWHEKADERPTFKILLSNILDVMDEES
T1 sequence (Q96SW2 whole entry partner): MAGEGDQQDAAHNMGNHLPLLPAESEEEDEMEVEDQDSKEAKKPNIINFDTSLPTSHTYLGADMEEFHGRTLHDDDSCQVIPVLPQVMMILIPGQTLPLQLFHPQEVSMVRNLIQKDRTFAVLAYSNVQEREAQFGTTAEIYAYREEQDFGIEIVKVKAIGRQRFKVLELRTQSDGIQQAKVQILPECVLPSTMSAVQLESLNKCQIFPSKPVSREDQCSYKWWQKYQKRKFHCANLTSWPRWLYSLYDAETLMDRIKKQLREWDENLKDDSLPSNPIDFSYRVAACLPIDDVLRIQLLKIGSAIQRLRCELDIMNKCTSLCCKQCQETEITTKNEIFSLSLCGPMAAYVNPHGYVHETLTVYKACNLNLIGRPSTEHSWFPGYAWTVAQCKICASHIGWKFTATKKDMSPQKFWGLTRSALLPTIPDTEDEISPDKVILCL
Chain of Protein cereblon (Q96SW2 whole entry): as the sequence (Q96SW2 whole entry partner) above

Regarding `C[C@H]1CN(C(=O)CNc2cccc3c2C(=O)N(C2CCC(=O)NC2=O)C3=O)CCN1c1ccc(Nc2cc(-c3ccnc(N4CCn5c(cc6c5CC(C)(C)C6)C4=O)c3CO)cn(C)c2=O)nc1` (some centres not stated), the outcome in test [1], in test [3], in test [5], in test [6], in [8] and in test [10] was Active. Further, the result in test [12] was Active. For the same molecule, the IC50 in test [2] turned out to be 1.4 nM; in [9], 2.2 nM; in test [11], 107 nM. Moreover, the outcome in test [4] and in [7] was inactive.
